In ChEMBL document CHEMBL2417369, “Synthesis and evaluation of heteroaryl substituted diazaspirocycles as scaffolds to probe the ATP-binding site of protein kinases” (Bioorg Med Chem, 2013):

Legend:
[1] = target: Tyrosine-protein kinase BTK (Homo sapiens) (UniProt Q06187); experiment: Inhibition of BTK (unknown origin) at 30 uM by microfluidic mobility shift assay relative to control
Method in brief: (§1)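 Single-point screen at 30 µM test compound across a 24-kinase panel in a microfluidic assay format. ATP was set near each enzyme's Km,[ATP]. […] The pan-AGC inhibitor H-89 served as an internal control on every assay plate.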

[2] = target: Tyrosine-protein kinase ABL2 (Homo sapiens) (UniProt P42684); experiment: Inhibition of ARG (unknown origin) at 30 uM by microfluidic mobility shift assay relative to control; method in brief: as §1
Sequence of Tyrosine-protein kinase ABL2 (Homo sapiens) (P42684 whole entry): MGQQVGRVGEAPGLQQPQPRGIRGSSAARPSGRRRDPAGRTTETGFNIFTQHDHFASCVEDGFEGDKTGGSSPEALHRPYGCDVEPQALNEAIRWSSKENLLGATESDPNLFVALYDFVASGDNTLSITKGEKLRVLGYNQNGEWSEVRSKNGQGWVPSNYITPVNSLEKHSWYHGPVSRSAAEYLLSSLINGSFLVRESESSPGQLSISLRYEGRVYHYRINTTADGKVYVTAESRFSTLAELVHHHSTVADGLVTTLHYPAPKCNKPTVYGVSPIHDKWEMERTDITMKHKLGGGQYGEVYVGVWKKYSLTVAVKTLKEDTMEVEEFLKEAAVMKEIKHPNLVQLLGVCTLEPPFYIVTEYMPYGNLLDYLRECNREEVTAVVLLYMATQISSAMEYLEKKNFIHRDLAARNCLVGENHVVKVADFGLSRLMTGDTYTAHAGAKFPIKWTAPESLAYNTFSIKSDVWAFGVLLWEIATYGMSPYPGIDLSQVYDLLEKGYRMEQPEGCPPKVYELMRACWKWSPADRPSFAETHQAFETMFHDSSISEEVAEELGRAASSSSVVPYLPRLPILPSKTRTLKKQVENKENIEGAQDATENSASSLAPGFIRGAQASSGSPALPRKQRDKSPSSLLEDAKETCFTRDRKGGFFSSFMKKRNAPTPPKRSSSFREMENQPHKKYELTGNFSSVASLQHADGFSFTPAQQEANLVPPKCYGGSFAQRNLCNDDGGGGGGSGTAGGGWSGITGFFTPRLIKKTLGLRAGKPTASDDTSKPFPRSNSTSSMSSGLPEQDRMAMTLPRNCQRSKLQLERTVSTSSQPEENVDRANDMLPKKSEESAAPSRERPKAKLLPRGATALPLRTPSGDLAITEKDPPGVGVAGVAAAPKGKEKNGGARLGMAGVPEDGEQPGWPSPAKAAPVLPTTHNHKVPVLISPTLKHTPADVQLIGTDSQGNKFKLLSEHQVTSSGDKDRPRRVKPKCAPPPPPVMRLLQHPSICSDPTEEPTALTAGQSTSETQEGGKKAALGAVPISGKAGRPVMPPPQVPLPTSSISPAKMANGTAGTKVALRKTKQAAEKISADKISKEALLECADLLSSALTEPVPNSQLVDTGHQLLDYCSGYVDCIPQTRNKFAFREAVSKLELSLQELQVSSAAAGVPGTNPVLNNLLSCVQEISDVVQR

[3] = target: T1, Testis-specific serine/threonine-protein kinase 1 (Homo sapiens) (UniProt Q9BXA7); experiment: Inhibition of TSSK1 (unknown origin) at 30 uM by microfluidic mobility shift assay relative to control
T1 sequence (whole entry): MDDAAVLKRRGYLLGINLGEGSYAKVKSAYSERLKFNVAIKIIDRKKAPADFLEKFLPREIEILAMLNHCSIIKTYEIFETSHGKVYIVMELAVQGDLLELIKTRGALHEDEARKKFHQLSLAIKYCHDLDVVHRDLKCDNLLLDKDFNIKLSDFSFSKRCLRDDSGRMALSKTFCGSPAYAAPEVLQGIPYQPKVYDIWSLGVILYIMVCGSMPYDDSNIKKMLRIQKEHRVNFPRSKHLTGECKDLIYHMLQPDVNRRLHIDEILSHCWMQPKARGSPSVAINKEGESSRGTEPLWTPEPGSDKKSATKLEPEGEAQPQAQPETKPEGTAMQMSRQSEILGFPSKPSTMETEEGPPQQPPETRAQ
Method in brief: (§2)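 Single-point screen against a 24-kinase panel in a commercial microfluidic assay format. Compounds were tested at 30 µM, with ATP at approximately the Km,[ATP] of each enzyme. H-89 was included on each assay plate as an internal control.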

[4] = target: Serine/threonine-protein kinase pim-2 (Homo sapiens) (UniProt Q9P1W9); experiment: Inhibition of PIM2 (unknown origin) at 30 uM by microfluidic mobility shift assay relative to control; method in brief: as §1
Sequence of Serine/threonine-protein kinase pim-2 (Homo sapiens) (Q9P1W9 whole entry, looked up): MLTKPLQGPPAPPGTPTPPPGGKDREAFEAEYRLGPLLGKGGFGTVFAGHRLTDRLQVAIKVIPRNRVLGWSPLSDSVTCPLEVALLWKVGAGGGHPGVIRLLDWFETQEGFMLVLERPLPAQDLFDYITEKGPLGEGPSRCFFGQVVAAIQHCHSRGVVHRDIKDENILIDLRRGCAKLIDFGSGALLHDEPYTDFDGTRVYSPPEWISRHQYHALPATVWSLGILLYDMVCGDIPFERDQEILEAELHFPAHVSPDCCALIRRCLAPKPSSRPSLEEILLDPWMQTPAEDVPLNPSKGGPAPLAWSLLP

[5] = target: Mitogen-activated protein kinase 1 (Homo sapiens, UniProt P28482); experiment: Inhibition of MAPK2 (unknown origin) at 30 uM by microfluidic mobility shift assay relative to control; method in brief: as §1
Sequence of Mitogen-activated protein kinase 1 (P28482 whole entry): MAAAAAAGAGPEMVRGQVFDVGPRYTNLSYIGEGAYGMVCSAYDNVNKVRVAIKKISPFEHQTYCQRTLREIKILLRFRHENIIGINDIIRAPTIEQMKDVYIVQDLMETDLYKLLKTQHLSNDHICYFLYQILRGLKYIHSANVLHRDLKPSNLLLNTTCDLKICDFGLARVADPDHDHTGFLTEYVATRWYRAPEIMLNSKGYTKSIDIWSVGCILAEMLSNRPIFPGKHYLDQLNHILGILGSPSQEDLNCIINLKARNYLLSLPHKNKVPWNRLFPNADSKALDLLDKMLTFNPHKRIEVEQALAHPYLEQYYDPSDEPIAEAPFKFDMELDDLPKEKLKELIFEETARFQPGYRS

[6] = target: T2, Calcium/calmodulin-dependent protein kinase type IV (Homo sapiens) (UniProt Q16566); experiment: Inhibition of CAMK4 (unknown origin) at 30 uM by microfluidic mobility shift assay relative to control; method in brief: as §1
T2 sequence (whole entry): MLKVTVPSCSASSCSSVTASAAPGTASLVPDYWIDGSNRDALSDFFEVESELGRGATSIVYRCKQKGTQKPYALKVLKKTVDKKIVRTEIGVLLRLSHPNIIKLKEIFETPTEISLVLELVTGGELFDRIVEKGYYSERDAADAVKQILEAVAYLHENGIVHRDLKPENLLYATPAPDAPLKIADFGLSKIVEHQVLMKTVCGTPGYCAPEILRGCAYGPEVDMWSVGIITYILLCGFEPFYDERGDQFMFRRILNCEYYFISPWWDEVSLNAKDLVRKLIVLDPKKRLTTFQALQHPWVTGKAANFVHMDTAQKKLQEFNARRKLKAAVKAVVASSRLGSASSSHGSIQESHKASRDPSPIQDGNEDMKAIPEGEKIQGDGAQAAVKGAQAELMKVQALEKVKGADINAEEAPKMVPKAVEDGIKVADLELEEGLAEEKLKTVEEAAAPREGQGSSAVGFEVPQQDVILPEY

Homo sapiens [7] = organism: Homo sapiens; experiment: Inhibition of PKGbeta (unknown origin) at 30 uM by microfluidic mobility shift assay relative to control; method in brief: as §2
[8] = target: Protein kinase C gamma type (Homo sapiens) (UniProt P05129); experiment: Inhibition of PKCgamma (unknown origin) at 30 uM by microfluidic mobility shift assay relative to control; method in brief: as §2
[9] = target: T3, Serine/threonine-protein kinase Sgk3 (Homo sapiens) (UniProt Q96BR1); experiment: Inhibition of SGK3 (unknown origin) at 30 uM by microfluidic mobility shift assay relative to control; method in brief: as §2
T3 sequence (whole entry): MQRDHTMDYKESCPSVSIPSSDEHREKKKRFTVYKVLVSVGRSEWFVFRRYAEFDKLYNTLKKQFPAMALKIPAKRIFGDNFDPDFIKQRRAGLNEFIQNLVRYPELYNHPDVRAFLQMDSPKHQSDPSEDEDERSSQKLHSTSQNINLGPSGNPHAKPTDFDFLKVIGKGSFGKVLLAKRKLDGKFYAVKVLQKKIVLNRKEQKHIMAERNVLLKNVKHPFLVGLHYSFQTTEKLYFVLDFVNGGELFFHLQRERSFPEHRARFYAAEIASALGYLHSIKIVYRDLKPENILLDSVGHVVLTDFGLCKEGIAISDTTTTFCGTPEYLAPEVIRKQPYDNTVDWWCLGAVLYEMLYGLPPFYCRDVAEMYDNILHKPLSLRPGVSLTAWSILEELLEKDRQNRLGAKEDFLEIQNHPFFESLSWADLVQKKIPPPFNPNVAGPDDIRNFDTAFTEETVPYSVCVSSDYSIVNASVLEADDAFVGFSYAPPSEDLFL

[10] = target: T4, Serine/threonine-protein kinase Nek2 (Homo sapiens) (UniProt P51955); experiment: Inhibition of NEK2 (unknown origin) at 30 uM by microfluidic mobility shift assay relative to control; method in brief: as §1
T4 sequence (whole entry): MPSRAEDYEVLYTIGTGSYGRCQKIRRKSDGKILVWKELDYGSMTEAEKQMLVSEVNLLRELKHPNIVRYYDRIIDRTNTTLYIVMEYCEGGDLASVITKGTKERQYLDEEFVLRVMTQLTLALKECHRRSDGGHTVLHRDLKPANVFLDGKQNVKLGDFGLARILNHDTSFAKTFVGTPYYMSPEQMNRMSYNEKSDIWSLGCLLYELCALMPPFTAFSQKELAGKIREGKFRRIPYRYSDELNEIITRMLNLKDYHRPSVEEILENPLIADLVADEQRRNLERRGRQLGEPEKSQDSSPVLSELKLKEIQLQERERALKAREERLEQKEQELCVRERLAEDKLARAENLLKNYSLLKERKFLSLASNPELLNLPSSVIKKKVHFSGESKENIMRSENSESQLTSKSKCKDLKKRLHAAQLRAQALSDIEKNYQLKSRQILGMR

Homo sapiens [11] = organism: Homo sapiens; experiment: Inhibition of c-TAK (unknown origin) at 30 uM by microfluidic mobility shift assay relative to control; method in brief: as §2

Sequence of Tyrosine-protein kinase BTK (Homo sapiens) (Q06187 whole entry): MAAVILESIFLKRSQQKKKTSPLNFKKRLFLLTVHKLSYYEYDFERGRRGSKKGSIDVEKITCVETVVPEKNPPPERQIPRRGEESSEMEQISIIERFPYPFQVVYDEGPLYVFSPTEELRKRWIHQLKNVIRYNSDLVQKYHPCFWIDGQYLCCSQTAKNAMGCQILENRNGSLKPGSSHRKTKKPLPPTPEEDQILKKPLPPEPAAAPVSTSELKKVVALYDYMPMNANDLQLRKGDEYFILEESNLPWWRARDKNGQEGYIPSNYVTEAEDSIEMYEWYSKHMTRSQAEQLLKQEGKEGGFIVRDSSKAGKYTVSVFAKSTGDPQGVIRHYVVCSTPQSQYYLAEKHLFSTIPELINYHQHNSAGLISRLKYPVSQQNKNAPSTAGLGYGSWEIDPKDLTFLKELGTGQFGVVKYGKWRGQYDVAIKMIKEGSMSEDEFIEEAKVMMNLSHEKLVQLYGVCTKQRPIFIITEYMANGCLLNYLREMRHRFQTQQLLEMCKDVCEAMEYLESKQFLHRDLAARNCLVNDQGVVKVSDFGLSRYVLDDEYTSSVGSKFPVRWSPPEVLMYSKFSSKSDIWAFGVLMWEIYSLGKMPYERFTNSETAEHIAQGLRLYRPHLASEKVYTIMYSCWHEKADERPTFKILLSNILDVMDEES

inhibition [1] [%]	inhibition [2] [%]	inhibition [3] [%]	inhibition [4] [%]	inhibition [5] [%]	inhibition [6] [%]	inhibition (Homo sapiens [7]) [%]	inhibition [8] [%]	inhibition [9] [%]	inhibition [10] [%]	inhibition (Homo sapiens [11]) [%]	Compound
0	23	99	4	9	18	99	77	95	14	47	c1ccc(C2CCNC3(CCN(c4ncnc5[nH]cnc45)CC3)C2)cc1 (racemic)
11	13	97	21	6	14	98	86	94	11	55	c1ccc(CC2CCNC3(CCN(c4ncnc5[nH]cnc45)CC3)C2)cc1 (racemic)
0	18	65	13	15	18	86	53	27	7	21	c1ccc(CC2CCC3(CCN(c4ncnc5[nH]cnc45)CC3)NC2)cc1 (racemic)
